# Sampled rows, rich in hits. Any-hit rate of the full collection: about 2.3%.
# STEP inh: inhibitors of human striatal-enriched phosphatase STEP. P54829. recombinant STEP, OMFP fluorogenic substrate, fluorescence. AID 588621. actives 0.25% (n = 360,000). inhibition, % at 20 µM;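 active = inhibition at 20 µM, scaled per plate between control wells, above about 37%, limit read from the data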;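 also: 0% = DMSO with enzyme and substrate and 100% = substrate only without enzyme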
#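 System: STEP phosphatase, cell-free reaction; Buffer or medium: Bis-Tris pH 6.0 buffer with DTT, detergent; Incubation: 20 min at room temperature, dark; Measured by: fluorescence, 480/540 nm.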
# Rpn11 block: inhibitors of human proteasome Rpn11; O00487; AID 588493; human 26S proteasome, Ub4-pepOG fluorescence polarization; 20S core pre-blocked with epoxomicin; inhibition, % at 20 µM; actives 0.59% (n = 360,000);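 active = inhibition at 20 µM, scaled to each plate's controls, above about 33%, limit read from the data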
# LMPTP inh: blocks human LMPTP phosphatase | recombinant LMPTP-A, OMFP fluorogenic substrate, fluorescence intensity | P24666 | inhibition, % at 20 µM | actives 0.22% (n = 360,000);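 active = compounds that cut the enzyme signal by at least half of the control window in the single-dose screen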;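 also: plate controls were DMSO wells with enzyme plus substrate for no effect and substrate without enzyme for full effect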
# Target sequence (P24666 whole entry, looked up): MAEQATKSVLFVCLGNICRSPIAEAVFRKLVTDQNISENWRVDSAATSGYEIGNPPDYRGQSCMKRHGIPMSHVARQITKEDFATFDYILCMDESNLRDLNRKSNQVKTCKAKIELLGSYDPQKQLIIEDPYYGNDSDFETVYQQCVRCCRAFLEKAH
#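 Test system: LMPTP-A phosphatase enzyme. Amount: LMPTP-A at 0.625 nM final in the reaction. Reagent: OMFP substrate, 400 µM final. Times: 50 min at room temperature. Signal: endpoint fluorescence intensity from OMFP dephosphorylation. Read-out basis: % inhibition. Benchmarks: no-enzyme and uninhibited controls.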
# Scp-1 inhibitor: inhibitors of human Scp-1 phosphatase; Recombinant Scp1, phosphopeptide, malachite green phosphate absorbance; Q9GZU7; AID 493091; actives 0.88% (n = 340,000); inhibition, % at 20 µM;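 active = inhibition above about 50% at 20 µM, limit read from the data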;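 also: plate controls were DMSO wells with enzyme for no effect and wells lacking enzyme for full effect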
# Target sequence (Q9GZU7 76-261 limits assumed): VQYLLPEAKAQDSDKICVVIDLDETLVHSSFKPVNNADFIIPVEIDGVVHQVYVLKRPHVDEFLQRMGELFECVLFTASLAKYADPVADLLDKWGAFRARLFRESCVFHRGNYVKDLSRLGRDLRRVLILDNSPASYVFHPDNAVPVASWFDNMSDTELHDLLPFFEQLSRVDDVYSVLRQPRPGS
#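 Test system: SCP-1 phosphatase catalytic domain, residues 76-261 | Compound dosing: One concentration, 20 µM, with 1.0% DMSO | Schedule: 45 min room-temperature reaction, 5 min colour, 30 min stabiliser | Detection: Absorbance at 630 nm | Read-out basis: % inhibition of SCP-1 phosphate liberation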
# DNMT1 block: blocks human DNA methyltransferase DNMT1 | AID 588458 | DNMT1 molecular beacon, Hinp1I cleavage, fluorescence | actives 0.83% (n = 360,000) | inhibition (reported as % activation of signal), % at 10 µM; in the data active = inhibition above about 50%
# SUMO1 PPI mod: SUMO1-SIM interaction modulation. P63165. SUMO1 binding to a labelled peptide, TR-FRET, 1 h. inhibition, % at 20 µM. actives 0.33% (n = 360,000). AID 602429; in the data active = inhibition above about 37%
# Target sequence (P63165 whole entry, looked up): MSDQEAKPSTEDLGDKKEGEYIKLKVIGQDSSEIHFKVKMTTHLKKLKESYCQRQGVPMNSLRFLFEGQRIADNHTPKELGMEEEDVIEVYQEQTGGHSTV
# STEP conf: STEP (human) phosphatase inhibition, single concentration confirmation. shares compounds with STEP inh. recombinant STEP, OMFP fluorogenic substrate, fluorescence. inhibition, % at 20 µM. actives 32% (n = 520). AID 623866; call rule not given here;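 also: 0% = enzyme with substrate plus DMSO and 100% = substrate without enzyme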
# * = called active by the depositor; nt = not tested or not shown.
SMILES,STEP inh,Rpn11 block,LMPTP inh,Scp-1 inhibitor,DNMT1 block,SUMO1 PPI mod,STEP conf
CCOC(=O)N1CCC(N(CCN(C)C)C(=S)Nc2ccccc2OCC)CC1,45*,-1,-5,9,0,-3,22
CN1CCN(C(=S)C(=O)Nc2ccc(Br)cc2)CC1,94*,1,1,-4,0,0,77*
O=C(Nc1ccc(Cl)c(Cl)c1)Nc1cc(S(=O)(=O)N2CCOCC2)ccc1N1CCCC1,0,7,1,-3,-15,3,nt
CCOC(=O)CSc1nc(N)c(C#N)c(-c2ccc(OCC)cc2)c1C#N,-6,0,2,-1,-2,-127,nt
CCc1ccc(-n2c(=S)sc3c(=O)[nH]c(SCC(=O)NC4CCCCC4)nc32)cc1,-3,0,-1,nt,-1,13,nt
Cc1noc(C)c1S(=O)(=O)Nc1ccc2c(c1)CC(=O)N([C@H](C)CO)C[C@H](C)[C@H](CN(C)S(=O)(=O)c1ccc(F)cc1)O2,-2,7,0,-5,2,4,nt
Cc1ccc(S(=O)(=O)NCC(=O)N2CCN(c3ccc(F)cc3)CC2)cc1,40*,-3,-2,-4,1,-2,-3
Cc1ccc(Nc2nnc(-c3ccc4c(c3)OCO4)o2)c(C)c1,48*,12,2,-17,-2,-1,4
CCCn1c(SCC(=O)c2c(C)[nH]c(C)c2C(=O)OCC)nc2ccccc21,59*,-3,1,-4,3,4,26
O=C(O)c1ccc(/C=N/Nc2nc3ccccc3[nH]2)cc1,49*,3,14,38,2,-9,0
O=C(NN=Cc1ccccc1O)c1cccc([N+](=O)[O-])c1,59*,29,82*,97*,36,38,100*
COc1ccc2c(=O)c3c(=O)n(Cc4ccccc4)c(C(C)C)nc3oc2c1,2,-23,-1,0,0,5,nt
CCc1ccc(NC(=O)CC2C(=O)N(c3cccc(C)c3)C(=O)N2C2CC2)cc1 (centres undefined),1,2,-1,-9,6,1,nt
Cc1ccccc1-n1nc(CSc2nc3ccccc3[nH]2)c(-c2ccccc2)c1N,58*,15,1,-1,-6,5,7
O=C(NCCCNC(=O)c1cnccn1)c1ccc(Br)cc1,59*,-5,-2,-1,0,4,0
O=C(Nc1cccc2ccccc12)c1ccc2sc([C@@H]3O[C@H](CO)[C@H](O)[C@H](O)[C@H]3O)nc2c1,-5,-1,4,nt,3,-9,nt
COc1ccccc1NC(=O)CCS(=O)(=O)c1ccc2c(c1)NC(=O)C(C)S2 (centres undefined),62*,-3,-1,-9,1,0,1
COc1cccc(CN(C)C(=O)c2ccc(S(=O)(=O)Nc3cccc(C)c3C)cc2)c1OC,1,2,0,nt,-1,3,nt
CC(C)CN(C(=O)COc1ccc(-c2nnco2)cc1)C1CCS(=O)(=O)C1 (centres undefined),-2,-7,-1,6,3,-4,nt
O=C(Nc1ccc(C(=O)N2CCCCC2)cc1)c1cccs1,68*,-8,2,-7,7,-17,4
Cc1ccc(C)c(N2C(=O)c3ccc(C(=O)Nc4ccccn4)cc3C2=O)c1,-2,-3,-2,nt,1,-19,nt
CCc1cc(CNC(=O)C2CCC(=O)N(Cc3ccccc3F)C2)on1 (centres undefined),0,1,-1,nt,-3,-5,nt
CC(C)C[C@H](NC(=O)OC(C)(C)C)C(=O)N[C@@H](CO)[C@H](O)[C@@H]1C[C@@H]1C(=O)NC1CCCCC1,-1,3,0,1,-2,4,nt
CC(O)(c1cccnc1)c1nc(-c2ccc(F)c(Cl)c2)cs1 (centres undefined),-3,4,1,nt,3,3,nt
CCCc1cc(C(=O)N2CCCC(C(=O)c3cccc4ccccc34)C2)n(C)n1 (centres undefined),49*,1,1,-3,-1,-5,1
SMILES,STEP inh,Rpn11 block,LMPTP inh,Scp-1 inhibitor,DNMT1 block,SUMO1 PPI mod,STEP conf
CS(=O)(=O)N(Cc1ccc(C(=O)NCCSc2ccccn2)cc1)c1ccccc1,44*,-3,0,-2,3,3,-4
CCOC(=O)c1ccc(-n2cnc(-c3ccc([N+](=O)[O-])cc3)c2)cc1,5,5,4,nt,10,-8,nt
O=C(N/N=C/c1ccccn1)c1ccc(Br)cc1,72*,29,-1,-12,1,-6,3
Cc1ccccc1OCc1occc1C(=O)Nc1cccc(-n2cnnn2)c1,-3,10,2,-9,-10,0,nt
FC(F)(F)Oc1ccc(NC(=S)NCCCN2CCOCC2)cc1,41*,-4,-2,-8,10,4,30
NS(=O)(=O)c1ccccc1,68*,-1,-2,-4,2,1,47*
COc1ccc(OC)c(C(=O)c2ccccn2)c1,95*,-4,-1,-12,-13,2,12
COc1ccc(C(=O)Nc2cc(S(=O)(=O)N3CCCCC3)ccc2C)cc1,-1,6,-2,nt,-15,1,nt
O=C(NNC(=O)C1CCCC1)c1cc([N+](=O)[O-])cc([N+](=O)[O-])c1,2,-1,-1,-4,-1,-27,nt
COc1ccccc1NC(=O)NCCN1CCCCC1,3,1,-3,0,-1,0,nt
Clc1ccc(Cl)c(-c2nc(-c3ccncc3)no2)c1,44*,2,44,2,23,33,12*
O=C(O)CCCCCn1c(SCc2cc(=O)n3cc(Cl)ccc3n2)nc2ccsc2c1=O,65*,0,-1,0,0,-14,12
CCC(=O)N1CCN(c2cc3c(cc2F)c(=O)c(C(=O)O)cn3CC)CC1,-3,-5,-1,-7,3,3,nt
CC(C)C(=O)N1CCN(c2ccc([N+](=O)[O-])c(NC(C)c3ccccc3)c2)CC1 (centres undefined),2,3,2,-9,-7,-20,nt
CCC(=O)Nc1cc2c3c(c1)CCC(=O)N3CCC2,2,-5,-2,-8,1,-4,nt
O=C(COC(=O)/C=C/c1ccco1)NCc1ccccc1,-2,-5,0,0,4,-2,nt
Cc1nc(NC(N)=S)sc1C(=O)Nc1ccccc1,50*,3,11,3,1,0,16
O=C(O)c1ccc(NC(=O)c2ccccc2NC(=O)c2cccc(F)c2)cc1,68*,-2,-2,-8,-3,2,13

# High-throughput results as filed in PubChem.
